{"source": "ChEMBL document CHEMBL4732243", "about": "“Design, synthesis, and structure activity relationship analysis of new betulinic acid derivatives as potent HIV inhibitors” (Eur J Med Chem, 2021)"}
{"system": "Human immunodeficiency virus 1", "test": "Antiviral activity against HIV-1 NL4-3 infected in human MT4 cells assessed as reduction in p24 gag protein incubated for 4 days by ELISA", "assay_type": "functional, organism-based", "details": "Human immunodeficiency virus 1, NL4-3, MT4, 96 h; read-out: IC50", "summary_of_the_method": "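MT-4 cells infected with HIV-1 NL4-3 at MOI 0.01, serial compound concentrations, in 96-well format. Supernatant p24 antigen measured by capture ELISA on day 4 post-infection. IC50 is the concentration that inhibits NL4-3 replication by 50%. Bevirimat run in parallel as the reference.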", "units": {"IC50": "nM"}}
{"smiles": "C=C(C)[C@@H]1CC[C@]2(C(=O)N3CCN(C(=O)/C=C/c4ccc(OCCCCCCCC)c(OC)c4)CC3)CC[C@]3(C)[C@H](CC[C@@H]4[C@@]5(C)CC[C@H](OC(=O)CC(C)(C)C(=O)O)C(C)(C)[C@@H]5CC[C@]43C)[C@@H]12", "IC50": "> 1000"}
{"smiles": "C=C(C)[C@@H]1CC[C@]2(C(=O)N3CCN(C(=O)/C=C/c4ccc(O)c(OCCCCCCCC)c4)CC3)CC[C@]3(C)[C@H](CC[C@@H]4[C@@]5(C)CC[C@H](OC(=O)CC(C)(C)C(=O)O)C(C)(C)[C@@H]5CC[C@]43C)[C@@H]12", "IC50": "> 1000"}
{"smiles": "C=C(C)[C@@H]1CC[C@]2(C(=O)CC(=O)CC(C)(C)C(=O)O)CC[C@]3(C)[C@H](CC[C@@H]4[C@@]5(C)CC[C@H](OC(=O)/C=C/c6ccc(OCOC)c(OCOC)c6)C(C)(C)[C@@H]5CC[C@]43C)[C@@H]12", "IC50": "> 1000"}
{"smiles": "C=C(C)[C@@H]1CC[C@]2(C(=O)N3CCN(C(=O)/C=C/c4ccc(OCOC)c(OCCCCCCCC)c4)CC3)CC[C@]3(C)[C@H](CC[C@@H]4[C@@]5(C)CC[C@H](OC(=O)CC(C)(C)C(=O)O)C(C)(C)[C@@H]5CC[C@]43C)[C@@H]12", "IC50": "> 1000"}
{"smiles": "C=C(C)[C@@H]1CC[C@]2(C(=O)O)CC[C@]3(C)[C@H](CC[C@@H]4[C@@]5(C)CC[C@H](OC(=O)/C=C/c6ccc7c(c6)OCO7)C(C)(C)[C@@H]5CC[C@]43C)[C@@H]12", "IC50": "> 1000"}
{"smiles": "C=C(C)[C@@H]1CC[C@]2(CN3CCN(C(=O)/C=C/c4ccc5c(c4)OCO5)CC3)CC[C@]3(C)[C@H](CC[C@@H]4[C@@]5(C)CC[C@H](OC(=O)CC(C)(C)C(=O)O)C(C)(C)[C@@H]5CC[C@]43C)[C@@H]12", "IC50": "> 1000"}
{"smiles": "C=C(C)[C@@H]1CC[C@]2(C(=O)CC(=O)CC(C)(C)C(=O)O)CC[C@]3(C)[C@H](CC[C@@H]4[C@@]5(C)CC[C@H](OC(=O)/C=C/N6CCN(C(=O)OC(C)(C)C)CC6)C(C)(C)[C@@H]5CC[C@]43C)[C@@H]12", "IC50": "> 1000"}
{"smiles": "C=C(C)[C@@H]1CC[C@]2(C(=O)N3CCN(C(=O)/C=C/c4ccc(OCCCCCCCC)c(OCCCCCCCC)c4)CC3)CC[C@]3(C)[C@H](CC[C@@H]4[C@@]5(C)CC[C@H](OC(=O)CC(C)(C)C(=O)O)C(C)(C)[C@@H]5CC[C@]43C)[C@@H]12", "IC50": "> 1000"}
{"smiles": "C=C(C)[C@@H]1CC[C@]2(C(=O)O)CC[C@]3(C)[C@H](CC[C@@H]4[C@@]5(C)CC[C@H](OC(=O)/C=C/c6ccc(OCOC)c(OCOC)c6)C(C)(C)[C@@H]5CC[C@]43C)[C@@H]12", "IC50": "> 1000"}
{"smiles": "C=C(C)[C@@H]1CC[C@]2(C(=O)OCCCCCCCCN3CCN(C(=O)/C=C/c4ccc5c(c4)OCO5)CC3)CC[C@]3(C)[C@H](CC[C@@H]4[C@@]5(C)CC[C@H](OC(=O)CC(C)(C)C(=O)O)C(C)(C)[C@@H]5CC[C@]43C)[C@@H]12", "IC50": "> 1000"}
{"smiles": "C=C(C)[C@@H]1CC[C@]2(C(=O)N3CCN(C(=O)CC(C)(C)C(=O)O)CC3)CC[C@]3(C)[C@H](CC[C@@H]4[C@@]5(C)CC[C@H](OC(=O)/C=C/c6ccc7c(c6)OCO7)C(C)(C)[C@@H]5CC[C@]43C)[C@@H]12", "IC50": "> 1000"}
{"smiles": "C=C(C)[C@@H]1CC[C@]2(C(=O)N3CCN(C(=O)/C=C/c4ccc(OCc5cccc(Cl)c5)c(OC)c4)CC3)CC[C@]3(C)[C@H](CC[C@@H]4[C@@]5(C)CC[C@H](OC(=O)CC(C)(C)C(=O)O)C(C)(C)[C@@H]5CC[C@]43C)[C@@H]12", "IC50": "> 1000"}
{"smiles": "C=C(C)[C@@H]1CC[C@]2(C(=O)CC(C)=O)CC[C@]3(C)[C@H](CC[C@@H]4[C@@]5(C)CC[C@H](OC(=O)/C=C/N6CCN(C(=O)OC(C)(C)C)CC6)C(C)(C)[C@@H]5CC[C@]43C)[C@@H]12", "IC50": "> 1000"}
{"smiles": "C=C(C)[C@@H]1CC[C@]2(C(=O)OCCCOC(=O)/C=C/c3ccc(N(C)C)cc3)CC[C@]3(C)[C@H](CC[C@@H]4[C@@]5(C)CC[C@H](OC(=O)CC(C)(C)C(=O)O)C(C)(C)[C@@H]5CC[C@]43C)[C@@H]12", "IC50": "> 1000"}
